Key:
[1] = Volume of distribution at steady state in Wistar rat at 10 mg/kg, po and 3 mg/kg, iv; format: ADME, organism-based; conditions: in vivo, read-out: Vdss
Outline: (§1)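 Rat pharmacokinetics. Oral dose 10 mg/kg in 0.1% HPMC. IV dose 3 mg/kg in 40% DMA/40% PEG/20% saline. Clearance, half-life, Vdss and oral bioavailability derived from the plasma profiles.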

[2] = Half life in Wistar rat at 10 mg/kg, po and 3 mg/kg, iv; format: ADME, organism-based; conditions: in vivo; outline: as §1
[3] = biological target: T1, Tyrosine-protein kinase JAK3 (Homo sapiens, UniProt P52333); experiment: Inhibition of Jak3 (unknown origin)
T1 sequence (P52333 whole entry): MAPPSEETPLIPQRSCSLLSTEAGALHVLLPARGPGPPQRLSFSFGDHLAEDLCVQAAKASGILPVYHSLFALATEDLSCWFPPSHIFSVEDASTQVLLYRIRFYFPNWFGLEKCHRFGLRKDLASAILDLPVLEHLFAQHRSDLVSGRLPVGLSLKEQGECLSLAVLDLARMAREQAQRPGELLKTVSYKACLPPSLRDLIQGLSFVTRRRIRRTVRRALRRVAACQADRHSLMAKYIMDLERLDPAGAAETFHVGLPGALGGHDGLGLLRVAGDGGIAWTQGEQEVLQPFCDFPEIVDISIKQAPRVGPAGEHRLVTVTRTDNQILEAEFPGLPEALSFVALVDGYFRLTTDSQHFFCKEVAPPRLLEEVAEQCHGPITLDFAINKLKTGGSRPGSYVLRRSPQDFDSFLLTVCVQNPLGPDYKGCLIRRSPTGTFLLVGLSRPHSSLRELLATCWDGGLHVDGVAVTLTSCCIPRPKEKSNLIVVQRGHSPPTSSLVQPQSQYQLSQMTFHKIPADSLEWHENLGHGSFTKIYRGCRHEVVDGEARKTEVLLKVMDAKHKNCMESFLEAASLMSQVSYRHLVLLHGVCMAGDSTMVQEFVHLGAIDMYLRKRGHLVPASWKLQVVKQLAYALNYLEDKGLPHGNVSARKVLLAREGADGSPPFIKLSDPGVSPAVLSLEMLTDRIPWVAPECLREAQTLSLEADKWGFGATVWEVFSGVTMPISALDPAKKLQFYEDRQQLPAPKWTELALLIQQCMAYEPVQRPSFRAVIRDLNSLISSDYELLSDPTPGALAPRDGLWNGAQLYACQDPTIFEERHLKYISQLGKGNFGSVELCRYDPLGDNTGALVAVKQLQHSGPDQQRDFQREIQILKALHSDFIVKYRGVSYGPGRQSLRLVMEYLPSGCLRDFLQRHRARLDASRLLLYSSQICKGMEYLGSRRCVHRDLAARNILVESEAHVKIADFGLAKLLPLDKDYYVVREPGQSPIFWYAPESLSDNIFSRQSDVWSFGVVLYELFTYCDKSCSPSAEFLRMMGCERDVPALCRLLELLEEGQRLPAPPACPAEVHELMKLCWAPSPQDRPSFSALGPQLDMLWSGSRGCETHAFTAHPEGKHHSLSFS

[4] = Clearance in Wistar rat at 10 mg/kg, po and 3 mg/kg, iv; format: ADME, organism-based; conditions: in vivo; outline: as §1
[5] = Cytotoxicity against mouse BA/F3 cells expressing TEL-Jak2 after 72 hrs by MTS assay; format: functional; conditions: BaF3, 72 h
Outline: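 BaF3 TEL-Jak2 cells. Growth inhibition measured by MTS tetrazolium colorimetric read-out and reported as GI50.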

[6] = biological target: Tyrosine-protein kinase JAK2 (Homo sapiens, UniProt O60674); experiment: Inhibition of Jak2 (unknown origin)
Canis familiaris [7] = experiment: AUC (0 to 12 hrs) in beagle dog at 10 mg/kg, po; format: ADME, organism-based, Canis lupus familiaris, Plasma; parameters: time < 12 hr, dose 10 mg/kg, route oral; conditions: in vivo
Outline: (§2)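 Male beagle dogs. Oral dose 10 mg/kg in 0.1% HPMC, pH 2. IV dose 2.5 mg/kg in 20% TEG/D5W. […] Clearance, Vdss, half-life and oral bioavailability (F%) derived from the plasma profiles.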

Canis familiaris [8] = experiment: Oral bioavailability in beagle dog at 10 mg/kg; format: ADME, organism-based, Canis lupus familiaris; conditions: in vivo; outline: as §2
[9] = Half life in beagle dog at 2.5 mg/kg, iv; format: ADME, organism-based, Canis lupus familiaris; parameters: dose 2.5 mg/kg, route intravenous; conditions: in vivo; outline: as §2
[10] = biological target: Tyrosine-protein kinase JAK1 (Homo sapiens, UniProt P23458); experiment: Inhibition of Jak1 (unknown origin)
[11] = Oral bioavailability in Wistar rat at 10 mg/kg; format: ADME, organism-based; conditions: in vivo; outline: as §1
[12] = Half life in beagle dog at 10 mg/kg, po; format: ADME, organism-based, Canis lupus familiaris; parameters: dose 10 mg/kg, route oral; conditions: in vivo; outline: as §2
[13] = Volume of distribution at steady state in beagle dog at 2.5 mg/kg, iv; format: ADME, organism-based, Canis lupus familiaris; parameters: dose 2.5 mg/kg, route intravenous; conditions: in vivo, read-out: Vdss; outline: as §2

Sequence of Tyrosine-protein kinase JAK2 (O60674 whole entry): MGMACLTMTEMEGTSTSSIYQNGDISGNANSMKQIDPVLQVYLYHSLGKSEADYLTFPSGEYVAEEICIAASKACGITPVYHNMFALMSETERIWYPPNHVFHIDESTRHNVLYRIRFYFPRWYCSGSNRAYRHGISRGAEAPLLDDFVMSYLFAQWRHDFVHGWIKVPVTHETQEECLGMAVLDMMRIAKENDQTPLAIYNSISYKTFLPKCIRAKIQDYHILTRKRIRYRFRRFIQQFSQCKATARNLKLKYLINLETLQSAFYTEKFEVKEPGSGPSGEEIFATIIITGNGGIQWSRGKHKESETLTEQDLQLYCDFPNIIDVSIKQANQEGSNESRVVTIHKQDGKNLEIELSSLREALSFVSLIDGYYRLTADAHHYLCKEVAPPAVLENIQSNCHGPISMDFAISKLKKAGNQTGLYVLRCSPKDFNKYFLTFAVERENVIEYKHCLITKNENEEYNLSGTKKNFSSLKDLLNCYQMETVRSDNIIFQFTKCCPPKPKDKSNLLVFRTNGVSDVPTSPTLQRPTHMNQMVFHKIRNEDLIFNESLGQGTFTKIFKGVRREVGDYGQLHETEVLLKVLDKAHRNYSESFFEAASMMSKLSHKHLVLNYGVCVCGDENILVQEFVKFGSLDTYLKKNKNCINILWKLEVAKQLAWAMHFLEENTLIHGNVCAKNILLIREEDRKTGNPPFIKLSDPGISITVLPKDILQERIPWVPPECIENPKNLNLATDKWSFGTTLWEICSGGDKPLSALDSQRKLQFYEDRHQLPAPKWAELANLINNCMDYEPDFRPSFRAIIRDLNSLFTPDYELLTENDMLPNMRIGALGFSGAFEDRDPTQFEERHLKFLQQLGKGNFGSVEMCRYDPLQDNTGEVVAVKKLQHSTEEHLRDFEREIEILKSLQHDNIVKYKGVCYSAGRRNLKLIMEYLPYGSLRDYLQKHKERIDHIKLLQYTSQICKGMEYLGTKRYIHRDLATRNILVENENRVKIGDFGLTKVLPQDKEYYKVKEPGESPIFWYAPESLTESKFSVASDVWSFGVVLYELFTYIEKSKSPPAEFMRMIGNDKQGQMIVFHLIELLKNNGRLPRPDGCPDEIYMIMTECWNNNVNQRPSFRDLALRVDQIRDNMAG
Sequence of Tyrosine-protein kinase JAK1 (P23458 whole entry): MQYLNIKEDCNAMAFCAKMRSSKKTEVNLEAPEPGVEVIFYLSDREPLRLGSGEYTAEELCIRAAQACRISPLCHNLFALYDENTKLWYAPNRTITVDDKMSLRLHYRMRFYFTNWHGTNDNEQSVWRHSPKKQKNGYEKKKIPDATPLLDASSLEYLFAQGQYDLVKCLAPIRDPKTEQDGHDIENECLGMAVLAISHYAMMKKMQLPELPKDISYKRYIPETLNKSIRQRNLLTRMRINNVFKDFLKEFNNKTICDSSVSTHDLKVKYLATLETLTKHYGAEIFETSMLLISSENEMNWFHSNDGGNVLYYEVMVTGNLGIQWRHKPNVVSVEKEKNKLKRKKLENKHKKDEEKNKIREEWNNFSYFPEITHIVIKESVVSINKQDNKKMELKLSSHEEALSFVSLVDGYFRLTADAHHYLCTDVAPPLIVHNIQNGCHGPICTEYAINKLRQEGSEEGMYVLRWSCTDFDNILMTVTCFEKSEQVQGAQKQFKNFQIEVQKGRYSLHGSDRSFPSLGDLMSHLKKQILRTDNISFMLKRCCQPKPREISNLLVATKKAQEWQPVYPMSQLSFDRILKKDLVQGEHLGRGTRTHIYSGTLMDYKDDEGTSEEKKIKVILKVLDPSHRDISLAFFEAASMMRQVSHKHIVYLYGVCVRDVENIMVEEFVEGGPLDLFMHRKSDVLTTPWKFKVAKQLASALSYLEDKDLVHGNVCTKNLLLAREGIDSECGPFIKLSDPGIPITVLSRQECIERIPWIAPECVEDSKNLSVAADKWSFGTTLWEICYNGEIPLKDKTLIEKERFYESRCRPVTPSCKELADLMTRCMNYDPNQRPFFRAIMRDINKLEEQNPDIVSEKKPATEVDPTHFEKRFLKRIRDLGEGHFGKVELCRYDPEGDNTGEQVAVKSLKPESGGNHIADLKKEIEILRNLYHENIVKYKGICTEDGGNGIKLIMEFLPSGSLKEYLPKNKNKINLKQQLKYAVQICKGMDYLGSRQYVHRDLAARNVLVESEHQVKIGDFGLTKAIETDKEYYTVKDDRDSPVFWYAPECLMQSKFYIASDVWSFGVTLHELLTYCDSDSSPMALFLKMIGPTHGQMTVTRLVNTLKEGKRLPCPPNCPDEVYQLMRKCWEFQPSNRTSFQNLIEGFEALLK

Row | Compound | IC50 [3] | IC50 [6] | IC50 [10] | GI50 [5] | further results
1 | Cc1csc2c(Nc3cn(C)cn3)nc(N[C@@H](C)c3ncc(F)cn3)nc12 | 3.93 µM | – | – | 0.037 µM | Vd [1]: 1.2 L/kg; half-life [2]: 0.64 h; clearance [4]: 2.64 L/h/kg
2 | CC(Nc1nc(Nc2cn(C)cn2)c2[nH]ccc2n1)c1ncc(F)cn1 (racemic) | 5.88 µM | < 0.003 µM | – | 0.099 µM | –
3 | CC(Nc1nc(Nc2cn(C)cn2)c2ccc(Cl)nc2n1)c1ncc(F)cn1 (racemic) | > 30 µM | < 0.003 µM | – | 0.028 µM | –
4 | C[C@H](Nc1ncc(Cl)c(Nc2cn(C)cn2)n1)c1ncc(F)cn1 | – | 0.12 µM | – | 0.27 µM | –
5 | C[C@H](Nc1nc(Nc2cn(C)cn2)c2ccn(C3CC3)c2n1)c1ncc(F)cn1 | 2.46 µM | 0.027 µM | 0.029 µM | 0.056 µM | –
6 | COc1ccc2nc(NC(C)c3ncc(F)cn3)nc(Nc3cn(C)cn3)c2c1 (racemic) | > 30 µM | 0.67 µM | – | 3 µM | –
7 | CC(Nc1nc(Nc2cn(C)cn2)c2cccnc2n1)c1ncc(F)cn1 (racemic) | 3.78 µM | 0.033 µM | 0.131 µM | 0.04 µM | Vd [1]: 2.5 L/kg; half-life [2]: 0.92 h; clearance [4]: 6 L/h/kg
8 | C[C@H](Nc1nc(Nc2cn(C)cn2)c2ccncc2n1)c1ncc(F)cn1 | 1.82 µM | 0.012 µM | 0.028 µM | 0.025 µM | –
9 | CC(Nc1nc(Nc2cn(C)cn2)c2cn[nH]c2n1)c1ncc(F)cn1 (racemic) | 4.62 µM | 0.05 µM | 0.022 µM | 0.11 µM | –

Further lines, with some results ahead:

Row | IC50 [3] | IC50 [6] | IC50 [10] | Compound | GI50 [5] | further results
10 | 1.44 µM | 0.015 µM | 0.016 µM | C[C@H](Nc1nc(Nc2cn(C)cn2)c2cnn(C)c2n1)c1ncc(F)cn1 | 0.026 µM | Vd [1]: 1.8 L/kg; half-life [2]: 1.3 h; AUC (Canis familiaris [7]): 49 µM·h; F (Canis familiaris [8]): 139%; half-life [9]: 6.2 h; bioavailability [11]: 90%; half-life [12]: 7.7 h; clearance [4]: 1.5 L/h/kg; Vd [13]: 2.1 L/kg
11 | 30 µM | 0.49 µM | – | C[C@H](Nc1nc(Nc2cn(C)cn2)c2cc(F)cnc2n1)c1ncc(F)cn1 | 3.1 µM | –
12 | 14.8 µM | 0.003 µM | – | C[C@H](Nc1nc(Nc2cn(C)cn2)c2ccccc2n1)c1ncc(F)cn1 | 0.034 µM | –
13 | 13.2 µM | 0.024 µM | – | COc1ccc2c(Nc3cn(C)cn3)nc(NC(C)c3ncc(F)cn3)nc2c1 (racemic) | 0.034 µM | Vd [1]: 6 L/kg; half-life [2]: 0.98 h; clearance [4]: 6.6 L/h/kg
14 | 7.56 µM | 0.027 µM | 0.024 µM | C[C@H](Nc1nc(Nc2cn(C)cn2)c2ccn(C)c2n1)c1ncc(F)cn1 | 0.034 µM | –
15 | > 30 µM | 0.8 µM | 1.5 µM | C[C@H](Nc1nc(Nc2cn(C)cn2)c2nccnc2n1)c1ncc(F)cn1 | 0.53 µM | –
